“And” between values parts separate entries of the source, which are not always exact repeats. Equal values may be shown once. Read-outs that look alike come from different tables or passages of the source.
Tests used:
HSA = details: cited from earlier work
[1] = target: T1, human serum albumin (HSA) (Homo sapiens, UniProt P02768); assay type: in vitro ADME; details: for increase in free radiopharmaceutical level: 8:1 warfarin:HSA mole ratio vs drug-free; for Unbound [^64Cu]Cu-PTSM: HSA; for % Free [^64Cu]Cu-PTSM: 49°C, 2.5% v/v ethanol
How it was run: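 HSA (globulin-free, ≥99.5% fatty acid free) reconstituted in 0.9% saline at 0.66 mM. 100 µL of drug in saline (3.3–53 mM, pH 7) or saline alone (drug-free control) added to 1.0 mL, giving 40 mg/mL HSA at 0.5:1–8:1 drug:HSA. 2–8 µCi 64Cu tracer added and vortexed. Triplicate aliquots ultrafiltered (30,000 Da NMWL) within 5 min, 64Cu gamma-counted.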

[2] = target: T2, canine serum albumin (CSA) (Canis lupus familiaris, UniProt P49822); assay type: in vitro ADME; details: for Unbound level: CSA solutions containing warfarin; for Free tracer: CSA solutions with added ibuprofen
[3] = target: T1, human serum albumin (HSA); details: cited from earlier work; for % bound to HSA: 40 mg/mL HSA solution
rat serum [4] = assay type: in vitro ADME
[5] = Ultrafiltration of [^64Cu]Cu-PTSM in protein-free saline
How it was run: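 Membrane-integrity control without protein: 25 µL ethanol (2.5% v/v) added to 1.0 mL saline containing [64Cu]Cu-PTSM, compared with saline alone. Ultrafiltered through 30,000 Da NMWL membranes, n = 5 per group. % free tracer from 64Cu gamma counts of measured ultrafiltrate and starting-solution volumes.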

rat serum [6] = target: rat serum (Rattus norvegicus, UniProt P02770); details: RSA solution; cited from earlier work
[7] = target: T2, canine serum albumin (CSA); details: no competing drug; cited from earlier work
[8] = ref 37, 38; cited from earlier work
[9] = HSA solutions with even high concentrations of L-tryptophan
[10] = drug-free HSA control (drug:HSA mole ratio 0), 40 mg/mL HSA
[11] = ibuprofen:HSA mole ratio 0.5, 40 mg/mL HSA
[12] = ibuprofen:HSA mole ratio 1, 40 mg/mL HSA
[13] = ibuprofen:HSA mole ratio 2, 40 mg/mL HSA
[14] = ibuprofen:HSA mole ratio 4, 40 mg/mL HSA
[15] = ibuprofen:HSA mole ratio 8, 40 mg/mL HSA
[16] = ibuprofen:HSA mole ratios up to 4:1
[17] = warfarin:HSA mole ratio 0.5, 40 mg/mL HSA
[18] = warfarin:HSA mole ratio 1, 40 mg/mL HSA
[19] = warfarin:HSA mole ratio 2, 40 mg/mL HSA
[20] = warfarin:HSA mole ratio 4, 40 mg/mL HSA
[21] = warfarin:HSA mole ratio 8, 40 mg/mL HSA

T2 sequence (P49822 25-608): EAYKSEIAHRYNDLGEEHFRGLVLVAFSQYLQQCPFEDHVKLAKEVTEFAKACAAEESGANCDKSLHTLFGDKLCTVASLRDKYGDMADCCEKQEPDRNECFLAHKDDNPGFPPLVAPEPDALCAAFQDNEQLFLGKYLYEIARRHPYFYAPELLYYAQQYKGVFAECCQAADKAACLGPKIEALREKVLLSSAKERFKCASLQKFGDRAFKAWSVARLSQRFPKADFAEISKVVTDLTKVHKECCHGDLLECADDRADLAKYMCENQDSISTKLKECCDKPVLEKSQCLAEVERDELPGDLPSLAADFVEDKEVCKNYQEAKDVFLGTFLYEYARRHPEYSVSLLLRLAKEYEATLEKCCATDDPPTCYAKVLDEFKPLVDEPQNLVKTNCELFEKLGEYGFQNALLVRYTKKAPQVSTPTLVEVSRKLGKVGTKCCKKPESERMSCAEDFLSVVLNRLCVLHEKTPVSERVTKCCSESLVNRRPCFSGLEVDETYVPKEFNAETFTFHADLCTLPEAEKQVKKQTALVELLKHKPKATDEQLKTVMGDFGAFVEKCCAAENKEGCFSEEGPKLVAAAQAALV
T1 sequence (P02768 25-609): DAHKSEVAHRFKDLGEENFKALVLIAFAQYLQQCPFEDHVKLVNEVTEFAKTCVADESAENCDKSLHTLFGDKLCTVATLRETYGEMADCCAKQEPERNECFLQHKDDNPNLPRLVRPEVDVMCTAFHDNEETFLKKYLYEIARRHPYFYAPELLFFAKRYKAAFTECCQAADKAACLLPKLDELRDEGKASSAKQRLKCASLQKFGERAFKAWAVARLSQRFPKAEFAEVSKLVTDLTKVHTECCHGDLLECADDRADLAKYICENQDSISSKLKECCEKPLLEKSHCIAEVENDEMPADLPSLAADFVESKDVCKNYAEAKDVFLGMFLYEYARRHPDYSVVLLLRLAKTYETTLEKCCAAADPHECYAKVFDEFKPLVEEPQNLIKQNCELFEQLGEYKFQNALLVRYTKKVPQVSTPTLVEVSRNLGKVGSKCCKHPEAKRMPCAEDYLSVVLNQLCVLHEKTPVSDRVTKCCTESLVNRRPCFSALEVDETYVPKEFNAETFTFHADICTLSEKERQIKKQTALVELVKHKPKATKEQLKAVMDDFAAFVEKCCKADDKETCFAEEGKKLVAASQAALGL
Chain of rat serum (Rattus norvegicus, UniProt P02770) (P02770 25-608): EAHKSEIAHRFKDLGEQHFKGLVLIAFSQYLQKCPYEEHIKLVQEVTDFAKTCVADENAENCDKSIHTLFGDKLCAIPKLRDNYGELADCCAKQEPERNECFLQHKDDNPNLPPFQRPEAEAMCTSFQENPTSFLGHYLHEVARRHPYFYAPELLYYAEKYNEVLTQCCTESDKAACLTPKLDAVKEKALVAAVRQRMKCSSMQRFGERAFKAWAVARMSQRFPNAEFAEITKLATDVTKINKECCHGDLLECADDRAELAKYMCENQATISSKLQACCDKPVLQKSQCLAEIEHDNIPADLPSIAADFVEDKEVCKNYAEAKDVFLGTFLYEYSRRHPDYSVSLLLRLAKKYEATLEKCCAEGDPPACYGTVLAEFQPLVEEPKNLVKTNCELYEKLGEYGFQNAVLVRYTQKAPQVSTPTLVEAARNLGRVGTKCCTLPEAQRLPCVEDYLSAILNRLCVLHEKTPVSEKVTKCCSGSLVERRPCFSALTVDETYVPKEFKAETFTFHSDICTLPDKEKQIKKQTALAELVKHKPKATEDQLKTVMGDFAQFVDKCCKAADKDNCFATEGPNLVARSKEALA

CC(=O)CC(c1ccccc1)c1c(O)c2ccccc2oc1=O (stereo not shown) [Warfarin]
affinity for HSA (Ka) (HSA; ref 45): 340000 M⁻¹ | affinity for HSA (Ka) (HSA; ref 47): 340000 M⁻¹ | affinity for HSA (Ka) (HSA; reference not given): 340000 M⁻¹

CN=C([S-])N/N=C(C)/C(C)=N/NC([S-])=NC.[Cu+2] [[^64Cu]Cu-ATSM, diacetyl bis(N^4-methylthiosemicarbazonato)copper(II)]
increase in free radiopharmaceutical level [1]: 300–500% | displacement from HSA [1, 9]: not observed | % Free (corrected) [1, 10]: 5.9 ± 0.4% | % Free (corrected) [1, 11]: 7.1 ± 0.6% | % Free (corrected) [1, 12]: 7.5 ± 0.8% | % Free (corrected) [1, 13]: 8.2 ± 1.1% | % Free (corrected) [1, 14]: 7.3 ± 0.8% | % Free (corrected) [1, 15]: 10.5 ± 1.1% | displacement from HSA [1, 16]: no displacement | % Free (corrected) [1, 17]: 7.3 ± 0.2% | % Free (corrected) [1, 18]: 9.4 ± 0.8% | % Free (corrected) [1, 19]: 12.4 ± 0.9% | % Free (corrected) [1, 20]: 14.5 ± 0.6% | % Free (corrected) [1, 21]: 19.0 ± 1.7% | Unbound level [2]: 37.0% | Free tracer [2]: 43.8% | % bound to HSA [3]: approx. 95%

CN=C([S-])N/N=C/C(C)=N/NC([S-])=NC.[Cu+2] [[^64Cu]Cu-PTSM, pyruvaldehyde bis(N^4-methylthiosemicarbazonato)copper(II)]
effect of fatty acid addition on HSA binding ([1]; 1:1 fatty acid:HSA ratios (capric, myristic, palmitic, oleic)): little effect | level of free [^64Cu]Cu-PTSM relative to fatty acid-free ([1]; 6:1 fatty acid:HSA mole ratios (capric, myristic, palmitic, oleic)): approximately doubled | increase in free radiopharmaceutical level [1]: 300–500% | displacement from HSA [1, 9]: not observed | % free ([1]; HSA with highest concentration of tryptophan, 4.8 mM (1.0 mg/mL)): 3.2 ± 0.1% | Unbound [^64Cu]Cu-PTSM ([1]; incubated at 49°C for 30 min): 3.8 ± 0.2% | Unbound [^64Cu]Cu-PTSM ([1]; room temperature control solutions): 4.2 ± 0.6% | % Free (corrected) ([1]; benzylpenicillin:HSA mole ratio 0.5, 40 mg/mL HSA): 3.8 ± 0.1% | % Free (corrected) ([1]; benzylpenicillin:HSA mole ratio 1, 40 mg/mL HSA): 3.5 ± 0.1% | % Free (corrected) ([1]; benzylpenicillin:HSA mole ratio 2, 40 mg/mL HSA): 3.3 ± 0.2% | % Free (corrected) ([1]; benzylpenicillin:HSA mole ratio 4, 40 mg/mL HSA): 3.4 ± 0.1% | % Free (corrected) ([1]; benzylpenicillin:HSA mole ratio 8, 40 mg/mL HSA): 3.3 ± 0.1% | % Free [^64Cu]Cu-PTSM ([1]; capric acid:HSA 1:1, 40 mg/mL HSA): 7.5 ± 0.3 (4) % | % Free [^64Cu]Cu-PTSM ([1]; capric acid:HSA 6:1, 40 mg/mL HSA): 12.6 ± 3.5 (5) % | displacement from HSA ([1]; cephmandole, drug:HSA mole ratios up to 4:1): not displaced | % Free (corrected) ([1]; cephmandole:HSA mole ratio 0.5, 40 mg/mL HSA): 3.5 ± 0.1% | % Free (corrected) ([1]; cephmandole:HSA mole ratio 1, 40 mg/mL HSA): 3.2 ± 0.2% | % Free (corrected) ([1]; cephmandole:HSA mole ratio 2, 40 mg/mL HSA): 3.5 ± 0.1% | % Free (corrected) ([1]; cephmandole:HSA mole ratio 4, 40 mg/mL HSA): 4.2 ± 0.2% | % Free (corrected) [1, 10]: 4.0 ± 0.1% and 4.0% and 4.0 ± 0.4% | increase in free [^64Cu]Cu-PTSM in solution ([1]; furosemide:HSA 8:1 mole ratio vs drug-free): > 700% | % Free (corrected) ([1]; furosemide:HSA mole ratio 1, 40 mg/mL HSA): 8.4 ± 0.2% | % Free (corrected) [1, 11]: 3.4 ± 0.1% | % Free (corrected) [1, 12]: 3.4 ± 0.3% | % Free (corrected) [1, 13]: 3.2 ± 0.5% | % Free (corrected) [1, 14]: 4.8 ± 0.2% | % Free (corrected) [1, 15]: 10.1 ± 0.6% | displacement from HSA [1, 16]: no displacement | % Free [^64Cu]Cu-PTSM ([1]; myristic acid:HSA 1:1, 40 mg/mL HSA): 6.8 ± 0.3 (4) % | % Free [^64Cu]Cu-PTSM ([1]; myristic acid:HSA 6:1, 40 mg/mL HSA): 14.6 ± 0.8 (5) % | % Free [^64Cu]Cu-PTSM ([1]; oleic acid:HSA 1:1, 40 mg/mL HSA): 6.0 ± 0.3 (4) % | % Free [^64Cu]Cu-PTSM ([1]; oleic acid:HSA 6:1, 40 mg/mL HSA): 12.7 ± 0.7 (4) % | % Free [^64Cu]Cu-PTSM ([1]; palmitic acid:HSA 1:1, 40 mg/mL HSA): 5.6 ± 0.2 (3) % | % Free [^64Cu]Cu-PTSM ([1]; palmitic acid:HSA 6:1, 40 mg/mL HSA): 9.6 ± 0.3 (4) % | % Free (corrected) ([1]; phenylbutazone:HSA mole ratio 1, 40 mg/mL HSA): 7.1 ± 0.1% | % Free (corrected) ([1]; phenylbutazone:HSA mole ratio 8, 40 mg/mL HSA): 28.7 ± 0.8% | % Free (corrected) [1, 17]: 4.6 ± 0.1% | % Free (corrected) [1, 18]: 5.8 ± 0.7% | % Free (corrected) [1, 19]: 7.7 ± 0.8% | % Free (corrected) [1, 20]: 14.8 ± 0.3% | % Free (corrected) [1, 21]: 20.1 ± 1.5% | % Free [^64Cu]Cu-PTSM (rat serum [4]; drug:RSA mole ratio 0): 14.7 ± 1.2% | % Free [^64Cu]Cu-PTSM (rat serum [4]; furosemide:RSA mole ratio 1): 20.2 ± 0.7% | % Free [^64Cu]Cu-PTSM (rat serum [4]; furosemide:RSA mole ratio 8): 28.6 ± 0.6% | % Free [^64Cu]Cu-PTSM (rat serum [4]; phenylbutazone:RSA mole ratio 1): 18.6 ± 0.4% | % Free [^64Cu]Cu-PTSM (rat serum [4]; phenylbutazone:RSA mole ratio 8): 20.6 ± 0.4% | % Free [^64Cu]Cu-PTSM (rat serum [4]; warfarin:RSA mole ratio 1): 19.8 ± 0.5% | % Free [^64Cu]Cu-PTSM (rat serum [4]; warfarin:RSA mole ratio 8): 24.1 ± 0.5% | free fraction ([2]; 40 mg/mL CSA, 8:1 mole ratio of warfarin (first value)): 36.1 ± 2.8% | Free tracer (% free) ([5]; saline + 2.5% v/v ethanol): 68.0 ± 2.3% | Free tracer (% free) ([5]; saline control): 67.2 ± 0.7% | % bound to HSA [3]: approx. 95% | % free ([3]; HSA solution): 4.3 ± 0.2% | % free (rat serum [6]): 14.1 ± 0.3% | % free in canine serum albumin (CSA) solutions [7]: approximately 42% | log P [8]: 1.9

C=CC1=C(C)/C(=C/c2[nH]c(Cc3[nH]c(/C=C4\NC(=O)C(C)=C4C=C)c(C)c3CCC(=O)O)c(CCC(=O)O)c2C)NC1=O [bilirubin]
association with HSA (Ka) (HSA; site believed distinct from the IIA and IIIA drug sites, no reference given): 9.5e+07 M⁻¹

ethylglyoxal bis(thiosemicarbazonato)copper(II) [[^64Cu]Cu-ETS]
% Free (corrected) [1, 10]: 40.6 ± 1.1% | % Free (corrected) [1, 11]: 43.9 ± 2.2% | % Free (corrected) [1, 12]: 42.1 ± 2.7% | % Free (corrected) [1, 13]: 45.8 ± 2.6% | % Free (corrected) [1, 14]: 43.6 ± 3.1% | % Free (corrected) [1, 15]: 49.6 ± 1.2% | interaction with HSA on addition of site IIA or IIIA drugs ([1]; warfarin, ibuprofen up to 8:1): unaffected | % Free (corrected) [1, 17]: 42.8 ± 1.6% | % Free (corrected) [1, 18]: 44.2 ± 1.2% | % Free (corrected) [1, 19]: 45.2 ± 1.3% | % Free (corrected) [1, 20]: 42.8 ± 3.4% | % Free (corrected) [1, 21]: 44.7 ± 2.7% | Unbound level [2]: 40.4% | Free tracer [2]: 39.5%
